Experimental data: ChEMBL document CHEMBL1135797, “Carbonic anhydrase activators: high affinity isozymes I, II, and IV activators, incorporating a beta-alanyl-histidine scaffold” (2002)

Legend:
Homo sapiens [1] = species on record: Homo sapiens; assay: (§1) Ex vivo carbonic anhydrase activation after 30 min incubation of human erythrocytes with 5 uM activator Histamine; format: functional
Method in brief: (§2)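 Freshly isolated human blood washed in Tris buffer (pH 7.40, 5 mM), erythrocytes incubated with 5 µM activator solution at 37 °C with gentle stirring; cells washed three times to remove unbound compound, lysed in distilled water, centrifuged; CA activity of lysate measured by 4-nitrophenyl acetate esterase assay (400 nm, pH 7.40, 25 °C). Untreated cells taken as 100%.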

[2] = target: Carbonic anhydrase 2 (Homo sapiens) (UniProt P00918); assay: In vitro carbonic anhydrase activation in human cloned Carbonic anhydrase II (hCA II)
Homo sapiens [3] = species on record: Homo sapiens; assay: (§3) Ex vivo carbonic anhydrase activation after 60 min incubation of human erythrocytes with 5 uM activator Histamine; format: functional; method in brief: as §2
[4] = target: T1, Carbonic anhydrase 4 (Bos taurus) (UniProt Q95323); assay: In vitro carbonic anhydrase IV activation in bovine lung microsomes.; conditions: Microsome
T1 sequence (whole entry): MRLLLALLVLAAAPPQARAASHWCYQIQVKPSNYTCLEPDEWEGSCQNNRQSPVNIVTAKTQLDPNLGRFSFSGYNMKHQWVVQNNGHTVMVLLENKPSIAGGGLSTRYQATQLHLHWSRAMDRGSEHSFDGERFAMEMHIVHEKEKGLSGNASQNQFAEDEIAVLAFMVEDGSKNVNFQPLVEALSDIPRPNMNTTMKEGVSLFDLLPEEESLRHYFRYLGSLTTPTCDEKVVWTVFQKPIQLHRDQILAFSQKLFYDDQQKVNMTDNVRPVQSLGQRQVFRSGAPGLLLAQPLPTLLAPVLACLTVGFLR
Method in brief: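 CA IV isolated from bovine lung microsomes and quantified by ethoxzolamide titration; used at 39 nM. 4-Nitrophenyl acetate hydrolysis initial rates followed at 400 nm, 25 °C, pH 7.40, substrate 2×10-2 to 1×10^-6 M. Activator preincubated with enzyme 15 min at room temperature. Dilutions down to 0.1 nM. Non-enzymatic rate subtracted. KA given as mean of at least three determinations.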

[5] = target: Carbonic anhydrase 1 (Homo sapiens) (UniProt P00915); assay: In vitro carbonic anhydrase activation in human cloned Carbonic anhydrase I (hCA I)
Sequence of Carbonic anhydrase 1 (Homo sapiens) (P00915 2-261 limits assumed): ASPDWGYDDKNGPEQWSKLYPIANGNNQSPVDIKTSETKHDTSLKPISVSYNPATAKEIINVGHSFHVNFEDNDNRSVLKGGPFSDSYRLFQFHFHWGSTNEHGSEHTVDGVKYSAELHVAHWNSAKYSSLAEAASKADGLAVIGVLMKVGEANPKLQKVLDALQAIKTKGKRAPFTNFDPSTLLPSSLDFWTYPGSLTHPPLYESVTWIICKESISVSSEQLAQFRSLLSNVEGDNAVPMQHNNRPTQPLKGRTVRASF

Homo sapiens [6] = species on record: Homo sapiens; assay: as §1; format: functional; remark: listed apart in the source
Method in brief: (§4)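 Fresh human blood washed repeatedly with 5 mM Tris pH 7.40 and centrifuged; erythrocytes incubated with 5 µM activator at 37 °C with gentle stirring. Cells washed three times with buffer to remove unbound compound, lysed in distilled water and centrifuged. Lysate CA activity measured by 4-nitrophenyl acetate esterase assay at 400 nm. Buffer-only cells set as 100%.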

Homo sapiens [7] = species on record: Homo sapiens; assay: as §3; format: functional; method in brief: as §4; remark: listed apart in the source

KA [2]	KA [4]	KA [5]	SMILES	CA (Homo sapiens [1])	CA (Homo sapiens [3])	CA (Homo sapiens [6])	CA (Homo sapiens [7])
0.02 µM	0.008 µM	0.004 µM	Cc1ccccc1S(=O)(=O)NC(=O)NCCC(=O)N[C@@H](Cc1c[nH]cn1)C(=O)NCCC(=O)N[C@@H](Cc1c[nH]cn1)C(=O)O	236%	267%		
0.01 µM	0.005 µM	0.002 µM	O=C(CCNC(=O)[C@H](Cc1c[nH]cn1)NC(=O)CCNC(=O)NS(=O)(=O)c1ccc(F)cc1)N[C@@H](Cc1c[nH]cn1)C(=O)O			254%	283%

SMILES	KA [2]	KA [4]	KA [5]	CA (Homo sapiens [1])	CA (Homo sapiens [3])	CA (Homo sapiens [6])	CA (Homo sapiens [7])
NCCc1c[nH]cn1 [HISTAMINE]			2 µM	121%	130%		
